In brackets after ≈: the same amount, converted by molar mass.
Legend:
P. falciparum (D6) = experiment: in vitro antimalarial activity, plasmodial LDH; assay type: cell-based, Plasmodium falciparum; settings: CQ-sensitive D6 strain, 72 h
P. falciparum (W2) = experiment: in vitro antimalarial activity, plasmodial LDH; assay type: cell-based, Plasmodium falciparum; settings: CQ-resistant W2 strain, 72 h
Method in brief: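 P. falciparum-infected erythrocytes (2% parasitemia, 2% hematocrit) in RPMI 1640 with 10% human serum and 60 μg/mL amikacin. Exposed to test compound dilutions for 72 h at 37 °C under 90% N2/5% O2/5% CO2. LDH measured with Malstat reagent (30 min, room temperature), then NBT/PES for 1 h in the dark, stopped with 5% acetic acid, read at 650 nm. IC50 from dose-response curves.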

[1] = system: SK-MEL, KB, BT-549, SK-OV-3, VERO and LLC-PK1 cells; experiment: cytotoxicity, neutral red uptake assay; assay type: cell-based, mammalian; settings: highest test concentration 4760 ng/mL
Method in brief: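 Cells seeded at 25 000/well and allowed 24 h to reach confluence. Test compound was then added and incubated 48 h. Viable cells were counted by a modified neutral red uptake method. The panel was four human cancer lines and two noncancerous mammalian kidney lines. Doxorubicin served as positive control and DMSO as negative control.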

[2] = system: L. donovani promastigotes; experiment: in vitro antileishmanial activity, alamarBlue assay; assay type: cell-based, Leishmania donovani; settings: promastigotes, 48 h
C. albicans ATCC90028 = experiment: in vitro antifungal activity; assay type: cell-based, Candida albicans
Method in brief: (§1)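 Modified NCCLS broth method in Sabouraud dextrose. Inoculum set by OD630 to 1.5 × 10^3 CFU/mL. Test compound serially diluted in 20% DMSO/saline, duplicate wells, up to 20 μg/mL. Incubated 70–74 h at 35 °C; 530 nm read before and after. IC50 is 50% growth inhibition; MIC is no detectable growth. MFC from clear wells subcultured on agar. Amphotericin B control.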

C. glabrata ATCC90030 = experiment: in vitro antifungal activity; assay type: cell-based, Candida glabrata
Method in brief: as §1

C. krusei ATCC6258 = experiment: in vitro antifungal activity; assay type: cell-based, Candida krusei
Method in brief: as §1

C. neoformans ATCC90113 = experiment: in vitro antifungal activity; assay type: cell-based, Cryptococcus neoformans
Method in brief: as §1

A. fumigatus ATCC 90906 = experiment: in vitro antifungal activity; assay type: cell-based, Aspergillus fumigatus
Method in brief: as §1

SA (ATCC29213) = experiment: in vitro antibacterial activity; assay type: cell-based; settings: Staphylococcus aureus; highest test concentration 20 μg/mL
Method in brief: (§2)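 Test compound serially diluted in 20% DMSO/saline and plated in duplicate, up to 20 μg/mL. Inoculum in cation-adjusted Mueller–Hinton broth, pH 7.3, set by OD630 to 5 × 10^5 CFU/mL. Incubated 16–20 h at 35 °C; 530 nm read before and after. IC50 is 50% growth inhibition; MIC is no detectable growth. MBC from clear wells subcultured on agar. Ciprofloxacin control.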

MRSA (ATCC33591) = experiment: in vitro antibacterial activity; assay type: cell-based, methicillin-resistant Staphylococcus aureus; settings: methicillin-resistant S. aureus; highest test concentration 20 μg/mL
Method in brief: as §2

[3] = system: M. intracellulare (ATCC23068); experiment: in vitro antibacterial activity, modified alamarBlue procedure; assay type: cell-based, Mycobacterium intracellulare; settings: highest test concentration 20 μg/mL
Method in brief: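 Modified alamarBlue microplate method. Test compound serially diluted in 20% DMSO/saline, duplicate wells, up to 20 μg/mL. Inoculum 2.0 × 10^6 CFU/mL in Middlebrook 7H9 with OADC, pH 7.3, containing 5% alamarBlue. Incubated 70–74 h at 37 °C, 10% CO2; fluorescence 544ex/590em read before and after. MIC: no blue-to-pink change. MBC by subculturing blue wells on agar. Ciprofloxacin control.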

Row | Compound | P. falciparum (D6) IC50 (P. falciparum (D6)) | P. falciparum (W2) IC50 (P. falciparum (W2)) | cytotoxicity CTX [1] | C. albicans IC50 (C. albicans ATCC90028) | C. albicans MFC (C. albicans ATCC90028) | C. albicans MIC (C. albicans ATCC90028) | C. glabrata IC50 (C. glabrata ATCC90030) | C. glabrata MFC (C. glabrata ATCC90030) | C. glabrata MIC (C. glabrata ATCC90030) | C. krusei IC50 (C. krusei ATCC6258) | C. krusei MFC (C. krusei ATCC6258) | C. krusei MIC (C. krusei ATCC6258) | C. neoformans IC50 (C. neoformans ATCC90113) [µg/mL] | C. neoformans MFC (C. neoformans ATCC90113) [µg/mL] | C. neoformans MIC (C. neoformans ATCC90113) [µg/mL] | A. fumigatus IC50 (A. fumigatus ATCC 90906) | A. fumigatus MFC (A. fumigatus ATCC 90906) | A. fumigatus MIC (A. fumigatus ATCC 90906) | IC50 (concentration that affords 50% growth inhibition), SA (SA (ATCC29213)) | MBC (minimum bactericidal concentration), SA (SA (ATCC29213)) | further results
1 | CCCCCCOc1c(OC)cc(NC(C)CCCNC(=O)C2CCCN2)c2nc(C(C)(C)C)ccc12 (stereo not shown) [compound 103, N-(4-(2-tert-Butyl-5-(hexyloxy)-6-methoxyquinolin-8-lamino)pentyl)pyrrolidine-2-carboxamide] | 4 µg/mL | 2.7 µg/mL | NC (NC, not cytotoxic up to 4760 ng/mL (4.76 μg/mL)) | 11.54 µg/mL | 20.00 µg/mL | 20.00 µg/mL | 8.91 µg/mL | 10.00 µg/mL | 10.00 µg/mL | 8.76 µg/mL | 10.00 µg/mL | 10.00 µg/mL | 1.49 | 2.50 | 2.50 | NA (NA, no activity at the highest test concentration of 20 μg/mL) | NA (NA, no activity at the highest test concentration of 20 μg/mL) | NA (NA, no activity at the highest test concentration of 20 μg/mL) | 2.89 µg/mL (≈ 5.64 µM) | 10.00 µg/mL (≈ 19.5 µM) | L. donovani IC50 [2]: 4.0 µg/mL; L. donovani IC90 [2]: 6.8 µg/mL; MIC, SA (SA (ATCC29213)): 5.00 µg/mL (≈ 9.75 µM); IC50 (concentration that affords 50% growth inhibition), MRSA (MRSA (ATCC33591)): 2.64 µg/mL (≈ 5.15 µM); MBC (minimum bactericidal concentration), MRSA (MRSA (ATCC33591)): 20.00 µg/mL (≈ 39 µM); MIC, MRSA (MRSA (ATCC33591)): 5.00 µg/mL (≈ 9.75 µM); IC50 (concentration that affords 50% growth inhibition), M. intracellulare [3]: 5.94 µg/mL (≈ 11.6 µM); MBC (minimum bactericidal concentration), M. intracellulare [3]: 10.00 µg/mL (≈ 19.5 µM); MIC, M. intracellulare [3]: 10.00 µg/mL (≈ 19.5 µM)
2 | CCCCCCCOc1c(OC)cc(NC(C)CCCNC(=O)C2CCCN2)c2nc(C(C)(C)C)ccc12 (stereo not shown) [compound 113, N-(4-(2-tert-Butyl-5-(heptyloxy)-6-methoxyquinolin-8-lamino)pentyl)pyrrolidine-2-carboxamide] | 2.4 µg/mL | 1.5 µg/mL | NC (NC, not cytotoxic up to 4760 ng/mL (4.76 μg/mL)) | NA (NA, no activity at the highest test concentration of 20 μg/mL) | NA (NA, no activity at the highest test concentration of 20 μg/mL) | NA (NA, no activity at the highest test concentration of 20 μg/mL) | NA (NA, no activity at the highest test concentration of 20 μg/mL) | NA (NA, no activity at the highest test concentration of 20 μg/mL) | NA (NA, no activity at the highest test concentration of 20 μg/mL) | NA (NA, no activity at the highest test concentration of 20 μg/mL) | NA (NA, no activity at the highest test concentration of 20 μg/mL) | NA (NA, no activity at the highest test concentration of 20 μg/mL) | 2.93 | 5.00 | 5.00 | NA (NA, no activity at the highest test concentration of 20 μg/mL) | NA (NA, no activity at the highest test concentration of 20 μg/mL) | NA (NA, no activity at the highest test concentration of 20 μg/mL) | 3.52 µg/mL (≈ 6.68 µM) | 10.00 µg/mL (≈ 19 µM) | L. donovani IC50 [2]: 3.8 µg/mL; L. donovani IC90 [2]: 7 µg/mL; MIC, SA (SA (ATCC29213)): 10.00 µg/mL (≈ 19 µM); IC50 (concentration that affords 50% growth inhibition), MRSA (MRSA (ATCC33591)): 3.16 µg/mL (≈ 6 µM); MBC (minimum bactericidal concentration), MRSA (MRSA (ATCC33591)): 20.00 µg/mL (≈ 38 µM); MIC, MRSA (MRSA (ATCC33591)): 5.00 µg/mL (≈ 9.49 µM); IC50 (concentration that affords 50% growth inhibition), M. intracellulare [3]: 16.67 µg/mL (≈ 31.6 µM); MBC (minimum bactericidal concentration), M. intracellulare [3]: 20.00 µg/mL (≈ 38 µM); MIC, M. intracellulare [3]: 20.00 µg/mL (≈ 38 µM)
3 | CCCCCCCCOc1c(OC)cc(NC(C)CCCNC(=O)C(N)CCCCN)c2nc(C(C)(C)C)ccc12 (stereo not shown) [compound 117, 2,6-Diamino-N-(4-(2-tert-butyl-6-methoxy-5-(octyloxy)quinolin-8-lamino)pentyl)-hexanamide] | NA (NA, not active) | NA (NA, not active) | NC (NC, not cytotoxic up to 4760 ng/mL (4.76 μg/mL)) | NA (NA, no activity at the highest test concentration of 20 μg/mL) | NA (NA, no activity at the highest test concentration of 20 μg/mL) | NA (NA, no activity at the highest test concentration of 20 μg/mL) | NA (NA, no activity at the highest test concentration of 20 μg/mL) | NA (NA, no activity at the highest test concentration of 20 μg/mL) | NA (NA, no activity at the highest test concentration of 20 μg/mL) | NA (NA, no activity at the highest test concentration of 20 μg/mL) | NA (NA, no activity at the highest test concentration of 20 μg/mL) | NA (NA, no activity at the highest test concentration of 20 μg/mL) | 11.92 | >20 | >20 | NA (NA, no activity at the highest test concentration of 20 μg/mL) | NA (NA, no activity at the highest test concentration of 20 μg/mL) | NA (NA, no activity at the highest test concentration of 20 μg/mL) | NA (NA, no activity at the highest test concentration of 20 μg/mL) | NA (NA, no activity at the highest test concentration of 20 μg/mL) | MIC, SA (SA (ATCC29213)): NA (NA, no activity at the highest test concentration of 20 μg/mL); IC50 (concentration that affords 50% growth inhibition), MRSA (MRSA (ATCC33591)): NA (NA, no activity at the highest test concentration of 20 μg/mL); MBC (minimum bactericidal concentration), MRSA (MRSA (ATCC33591)): NA (NA, no activity at the highest test concentration of 20 μg/mL); MIC, MRSA (MRSA (ATCC33591)): NA (NA, no activity at the highest test concentration of 20 μg/mL); IC50 (concentration that affords 50% growth inhibition), M. intracellulare [3]: NA (NA, no activity at the highest test concentration of 20 μg/mL); MBC (minimum bactericidal concentration), M. intracellulare [3]: NA (NA, no activity at the highest test concentration of 20 μg/mL); MIC, M. intracellulare [3]: NA (NA, no activity at the highest test concentration of 20 μg/mL)

From PMC6045484 (ACS Omega, 2018)
